Assay [1] can be described thus: Inhibition of HIV1 Protease M1 variant by FRET based assay. Further details: species or system Human immunodeficiency virus 1.
Assay [2] is described as follows: Inhibition of HIV1 Protease M3 variant by FRET based assay. Further details: species or system Human immunodeficiency virus 1.
The nature of assay [3]: Inhibition of HIV1 Protease M2 variant by FRET based assay. More on the design: species or system Human immunodeficiency virus 1.
Assay [4] has as its system Human immunodeficiency virus 1. The assay can be described thus: Antiviral activity against HIV1 infected MT4 cells by MTT method. The class given is functional, organism-based. The conditions noted are these: Human immunodeficiency virus 1, MT4. The procedure, abridged:
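HIV-1 4–3 (100 CCID50) infected MT-4 cells, washed in PBS, seeded at 4 × 10⁴ cells/well in RPMI with 10% FBS. Compound dilutions added in triplicate at 0.5% DMSO final, 5 days at 37 °C, 5% CO₂, mock-infected controls in parallel. MTT added for 4 h, formazan solubilized, absorbance read at 540/690 nm.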
(In general: Formazan colour is commonly taken as a measure of viable cells.)

In another assay the target is Protease (Human immunodeficiency virus 1, UniProt Q9YQ12). Put plainly: Inhibition of Wild type HIV1 Protease by FRET based assay.
Chain of Protease (Q9YQ12 whole entry): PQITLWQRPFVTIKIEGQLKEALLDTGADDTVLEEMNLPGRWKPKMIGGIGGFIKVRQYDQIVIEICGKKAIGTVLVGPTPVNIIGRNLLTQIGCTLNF

The term Ki denotes the dissociation constant of the complex between target and ligand, obtained from inhibition or displacement. A higher Ki goes with a looser hold on the target. The term EC50 denotes the concentration that produces a half-maximal response. Read a low EC50 as higher potency in that assay. In the case of `CC(C)(C)NC(=O)[C@@H]1C[C@@H]2CCCC[C@@H]2CN1C[C@@H](O)[C@H](Cc1ccccc1)NC(=O)[C@H](CC(N)=O)NC(=O)c1ccc2ccccc2n1`, the Ki worked out at 89.5 nM in assay [1], 78.4 nM in assay [2] and 1.03 nM in assay [3]. This molecule also returned an EC50 in assay [4] of 10 nM.

With `CC(C)CN(C[C@@H](O)[C@H](Cc1ccccc1)NC(=O)O[C@H]1CCOC1)S(=O)(=O)c1ccc(N)cc1`, the figures for the Ki in assay [1], in assay [2] and in assay [3] were 0.15 nM, 1.4 nM and 0.21 nM, respectively. In assay [4], this molecule had a 50% effective concentration (EC50) of 40 nM.

As to `COC(=O)N[C@H](C(=O)N[C@@H](Cc1ccccc1)C[C@H](O)[C@H](Cc1ccccc1)NC(=O)[C@@H]1CN(c2ccccc2)C(=O)O1)C(C)(C)C`, the Ki worked out at 131 nM in assay [1], 392 nM in assay [2], 14 nM in assay [3] and 3.51 nM at Protease. This molecule also returned an EC50 in assay [4] of 1030 nM.

`Cc1cccc(C)c1OCC(=O)N[C@@H](Cc1ccccc1)C[C@H](O)[C@H](Cc1ccccc1)NC(=O)[C@@H]1CN(c2ccccc2)C(=O)O1`: the Ki at Protease was found to be 8.05 nM.

In the case of `CC(=O)c1cccc(N2C[C@@H](C(=O)N[C@@H](Cc3ccccc3)[C@@H](O)C[C@H](Cc3ccccc3)NC(=O)COc3c(C)cccc3C)OC2=O)c1`, at Protease, the Ki came to 35.1 nM.

On to `O=C(N[C@@H](Cc1ccccc1)[C@@H](O)CN(Cc1ccc(-c2ccccn2)cc1)NC(=O)[C@@H]1CN(c2ccccc2)C(=O)O1)[C@@H]1CN(c2ccccc2)C(=O)O1`, for which the Ki on Protease came to 300 nM.

`CC(=O)c1cccc(N2C[C@@H](C(=O)N[C@@H](Cc3ccccc3)[C@@H](O)CN(Cc3ccc(-c4ccccn4)cc3)NC(=O)[C@@H]3CN(c4cccc(C(C)=O)c4)C(=O)O3)OC2=O)c1` returned a Ki at Protease of 1090 nM.

Consider `CC(=O)N[C@H](C(=O)N[C@@H](Cc1ccccc1)C[C@H](O)[C@H](Cc1ccccc1)NC(=O)[C@@H]1CN(c2ccc(F)c(F)c2)C(=O)O1)C(C)C`, for which the Ki in assay [1] amounted to 168 nM; in assay [2], 282 nM; in assay [3], 3.9 nM; on Protease, 2.13 nM. The same molecule registered an EC50 in assay [4] of 360 nM.

Consider `CC(C)[C@@H](C(=O)N[C@@H](Cc1ccccc1)C[C@H](O)[C@H](Cc1ccccc1)NC(=O)[C@@H]1CN(c2ccccc2)C(=O)O1)N1CCCNC1=O`, for which the Ki in assay [1] is 175 nM; in assay [2] it was 185 nM; in assay [3], 13.9 nM. The molecule also had an EC50 in assay [4] of 1210 nM.

As for `Cc1cccc(C)c1OCC(=O)N[C@@H](Cc1ccccc1)[C@@H](O)C[C@H](Cc1ccccc1)NC(=O)[C@H]1CN(c2ccccc2)C(=O)O1`, at Protease, affinity was put at a Ki of 4730 nM.

In the case of `CC(=O)N[C@H](C(=O)N[C@@H](Cc1ccccc1)C[C@H](O)[C@H](Cc1ccccc1)NC(=O)[C@@H]1CN(c2ccccc2)C(=O)O1)C(C)C`, the Ki in assay [1] is 51.2 nM; in assay [2], 112 nM; in assay [3] it was 3.1 nM. Further, the EC50 in assay [4] was 790 nM.

In the case of `CC(=O)c1ccc(N2C[C@@H](C(=O)N[C@@H](Cc3ccccc3)[C@@H](O)C[C@H](Cc3ccccc3)NC(=O)COc3c(C)cccc3C)OC2=O)cc1`, the affinity on Protease corresponds to a Ki of 39.9 nM.

On to `Cc1cccc(C)c1OCC(=O)N[C@@H](Cc1ccccc1)[C@@H](O)C[C@H](Cc1ccccc1)NC(=O)[C@@H]1CN(c2ccccc2)C(=O)O1`, for which the Ki in assay [1] amounted to 364 nM; in assay [2], 447 nM; in assay [3] it was 18.3 nM; at Protease it was 7.28 nM.

For `CC(=O)N[C@H](C(=O)N[C@@H](Cc1ccccc1)C[C@H](O)[C@H](Cc1ccccc1)NC(=O)[C@@H]1CN(c2cccc(C(C)=O)c2)C(=O)O1)C(C)C`, the Ki in assay [1] turned out to be 82.3 nM; in assay [2], 122 nM; in assay [3], 1.67 nM. Further, a half-maximal response in assay [4] (EC50) required 620 nM.

For `COC(=O)N[C@H](C(=O)NN(CC(C)C)C[C@H](O)[C@H](Cc1ccccc1)NC(=O)[C@@H]1CN(c2ccccc2)C(=O)O1)C(C)(C)C`, the Ki came out at 231 nM in assay [1], 549 nM in assay [2], 39.2 nM in assay [3] and 7 nM at Protease.

Regarding `COC(=O)N[C@H](C(=O)N[C@@H](Cc1ccccc1)[C@@H](O)CN(CC(C)C)NC(=O)[C@@H]1CN(c2ccccc2)C(=O)O1)C(C)(C)C`, at Protease, the affinity, expressed as Ki, was 10.6 nM. In other words, the double-digit nanomolar range.

As to `Cc1cccc(C)c1OCC(=O)N[C@@H](Cc1ccccc1)[C@@H](O)C[C@H](Cc1ccccc1)NC(=O)[C@@H]1CN(c2cccc(C(F)(F)F)c2)C(=O)O1`, the Ki on Protease came out at 21.6 nM. Against the preceding molecule, the Ki is about 2-fold higher.

Turning to `O=C(Cc1ccc2c(c1)OCO2)N[C@@H](Cc1ccccc1)[C@@H](O)C[C@H](Cc1ccccc1)NC(=O)[C@@H]1CN(c2ccccc2)C(=O)O1`, the affinity at Protease corresponds to a Ki of 657 nM. This Ki is about 30-fold higher than that of the molecule before.

Consider `O=C(N[C@@H](Cc1ccccc1)[C@@H](O)C[C@H](Cc1ccccc1)NC(=O)[C@@H]1CN(c2cccc(C(F)(F)F)c2)C(=O)O1)OCc1cccnc1`, for which the affinity at Protease, expressed as Ki, was 41.1 nM.

In turn, `CC(=O)N[C@H](C(=O)N[C@@H](Cc1ccccc1)C[C@H](O)[C@H](Cc1ccccc1)NC(=O)[C@@H]1CN(c2cccc(C(F)(F)F)c2)C(=O)O1)C(C)C` had an inhibition constant Ki on Protease of 2.62 nM. Against the preceding molecule, the Ki is about 16-fold lower.

Take `COC(=O)N[C@H](C(=O)N[C@@H](Cc1ccccc1)[C@@H](O)CN(Cc1ccc(-c2ccccn2)cc1)NC(=O)[C@@H](NC(=O)OC)C(C)(C)C)C(C)(C)C` [ATAZANAVIR]: the Ki in assay [1] was 0.33 nM; in assay [2], 0.49 nM; in assay [3] it was 0.009 nM.

For the molecule `Cc1cccc(C)c1OCC(=O)N[C@@H](Cc1ccccc1)[C@@H](O)C[C@H](Cc1ccccc1)NC(=O)[C@H](C(C)C)N1CCCNC1=O` [LOPINAVIR], the Ki in assay [1] was 6.1 nM; in assay [2], 0.9 nM; in assay [3] it was 0.04 nM. Further, in assay [4], a half-maximal response (EC50) required 10 nM.

(Values after ChEMBL document CHEMBL1148771, “Design and synthesis of HIV-1 protease inhibitors incorporating oxazolidinones as P2/P2' ligands in pseudosymmetric dipeptide isosteres” (J Med Chem, 2007).)
